# Laboratory results reported in ChEMBL document CHEMBL1146037, “Design and discovery of a novel dipeptidyl-peptidase IV (CD26)-based prodrug approach” (J Med Chem, 2006).
# Activity calls are given as the source filed them. The calls are words filed in the database; no cut-off is given here.
# Tested on: MT4
# Experiment: Antiviral activity against HIV2 assessed as inhibition of HIV2-induced cytopathicity in MT4 cells
# Format: functional, cell-based
# Conditions: not given
# Procedure, shortened: (§1)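 CEM and MT-4 cell cultures infected with HIV-1 or HIV-2, with compounds diluted into culture medium from DMSO stocks. Antiviral activity is read at day 4 post-infection and reported as EC50.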
row,Compound,Activity
1,Cc1cn(C2OC(CO[Si](C)(C)C(C)(C)C)C3(OS(=O)(=O)C=C3N)C2O[Si](C)(C)C(C)(C)C)c(=O)n(CCCNC(=O)[C@@H](NC(=O)[C@@H]2CCCN2C(=O)[C@@H](N)C(C)C)C(C)C)c1=O (some centres not stated),inactive
2,Cc1cn(C2OC(CO[Si](C)(C)C(C)(C)C)C3(OS(=O)(=O)C=C3N)C2O[Si](C)(C)C(C)(C)C)c(=O)n(CCCNC(=O)CNC(=O)[C@@H](N)C(C)C)c1=O (some centres not stated),inactive
3,Cc1cn(C2OC(CO[Si](C)(C)C(C)(C)C)C3(OS(=O)(=O)C=C3N)C2O[Si](C)(C)C(C)(C)C)c(=O)n(CCCNC(=O)[C@H](Cc2ccccc2)NC(=O)[C@@H](N)C(C)C)c1=O (some centres not stated),inactive

# Target: T1, Dipeptidyl peptidase 4 (Homo sapiens, UniProt P27487)
# T1 sequence (P27487 whole entry): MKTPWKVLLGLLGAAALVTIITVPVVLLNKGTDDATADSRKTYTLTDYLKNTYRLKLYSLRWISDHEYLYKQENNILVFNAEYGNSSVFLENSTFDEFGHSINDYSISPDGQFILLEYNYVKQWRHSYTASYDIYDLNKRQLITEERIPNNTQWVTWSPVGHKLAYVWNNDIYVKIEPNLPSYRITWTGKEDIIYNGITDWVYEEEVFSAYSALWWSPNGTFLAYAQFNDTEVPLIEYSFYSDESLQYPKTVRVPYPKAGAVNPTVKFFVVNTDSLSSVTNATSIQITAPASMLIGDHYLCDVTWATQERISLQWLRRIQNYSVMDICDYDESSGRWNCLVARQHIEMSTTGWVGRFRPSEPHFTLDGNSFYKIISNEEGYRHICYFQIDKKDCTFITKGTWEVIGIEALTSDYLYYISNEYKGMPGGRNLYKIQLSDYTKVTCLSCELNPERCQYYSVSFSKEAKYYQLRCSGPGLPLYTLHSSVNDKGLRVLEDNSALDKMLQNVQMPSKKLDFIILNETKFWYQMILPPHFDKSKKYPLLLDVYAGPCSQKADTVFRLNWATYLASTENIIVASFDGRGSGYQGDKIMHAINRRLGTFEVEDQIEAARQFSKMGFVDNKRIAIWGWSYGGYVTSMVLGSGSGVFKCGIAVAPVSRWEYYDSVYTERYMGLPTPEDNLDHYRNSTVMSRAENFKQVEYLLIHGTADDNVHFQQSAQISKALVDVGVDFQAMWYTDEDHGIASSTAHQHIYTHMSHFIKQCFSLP
# Experiment: Conversion of prodrug to parent drug NAP-TSAO-T catalyzed by CD26 after 24 hrs
# Format: ADME
# Set-up: concentration or dose not given beside the values
# Conditions: not given
row,Compound,Activity
1,Cc1cn(C2OC(CO[Si](C)(C)C(C)(C)C)C3(OS(=O)(=O)C=C3N)C2O[Si](C)(C)C(C)(C)C)c(=O)n(CCCNC(=O)CNC(=O)[C@@H](N)C(C)C)c1=O (some centres not stated),0%
2,Cc1cn(C2OC(CO[Si](C)(C)C(C)(C)C)C3(OS(=O)(=O)C=C3N)C2O[Si](C)(C)C(C)(C)C)c(=O)n(CCCNC(=O)[C@H](Cc2ccccc2)NC(=O)[C@@H](N)C(C)C)c1=O (some centres not stated),0%

# Tested on: MT4
# Experiment: Antiviral activity against HIV1 assessed as inhibition of HIV1-induced cytopathicity in MT4 cells
# Format: functional, cell-based
# Conditions: Homo sapiens
# Procedure, shortened: as §1
row,Compound,EC50
1,Cc1cn(C2OC(CO[Si](C)(C)C(C)(C)C)C3(OS(=O)(=O)C=C3N)C2O[Si](C)(C)C(C)(C)C)c(=O)n(CCCNC(=O)[C@@H](NC(=O)[C@@H]2CCCN2C(=O)[C@@H](N)C(C)C)C(C)C)c1=O (some centres not stated),0.22 µM
2,Cc1cn(C2OC(CO[Si](C)(C)C(C)(C)C)C3(OS(=O)(=O)C=C3N)C2O[Si](C)(C)C(C)(C)C)c(=O)n(CCCNC(=O)CNC(=O)[C@@H](N)C(C)C)c1=O (some centres not stated),0.14 µM
3,Cc1cn(C2OC(CO[Si](C)(C)C(C)(C)C)C3(OS(=O)(=O)C=C3N)C2O[Si](C)(C)C(C)(C)C)c(=O)n(CCCNC(=O)[C@H](Cc2ccccc2)NC(=O)[C@@H](N)C(C)C)c1=O (some centres not stated),0.26 µM

# Target: T1, Dipeptidyl peptidase 4
# Experiment: Conversion of prodrug to parent drug NAP-TSAO-T catalyzed by CD26 after 1 hr
# Format: ADME
# Set-up: concentration or dose not given beside the values
# Conditions: not given
row,Compound,Activity
1,Cc1cn(C2OC(CO[Si](C)(C)C(C)(C)C)C3(OS(=O)(=O)C=C3N)C2O[Si](C)(C)C(C)(C)C)c(=O)n(CCCNC(=O)CNC(=O)[C@@H](N)C(C)C)c1=O (some centres not stated),0%
2,Cc1cn(C2OC(CO[Si](C)(C)C(C)(C)C)C3(OS(=O)(=O)C=C3N)C2O[Si](C)(C)C(C)(C)C)c(=O)n(CCCNC(=O)[C@H](Cc2ccccc2)NC(=O)[C@@H](N)C(C)C)c1=O (some centres not stated),0%

# Target: T1, Dipeptidyl peptidase 4
# Experiment: Conversion of prodrug to parent drug NAP-TSAO-T catalyzed by CD26 after 4 hrs
# Format: ADME
# Set-up: concentration or dose not given beside the values
# Conditions: not given
row,Compound,Activity
1,Cc1cn(C2OC(CO[Si](C)(C)C(C)(C)C)C3(OS(=O)(=O)C=C3N)C2O[Si](C)(C)C(C)(C)C)c(=O)n(CCCNC(=O)CNC(=O)[C@@H](N)C(C)C)c1=O (some centres not stated),0%
2,Cc1cn(C2OC(CO[Si](C)(C)C(C)(C)C)C3(OS(=O)(=O)C=C3N)C2O[Si](C)(C)C(C)(C)C)c(=O)n(CCCNC(=O)[C@H](Cc2ccccc2)NC(=O)[C@@H](N)C(C)C)c1=O (some centres not stated),0%

# Tested on: CCRF-CEM
# Experiment: Antiproliferative activity against human CEM cell line
# Format: functional
# Conditions: not given
# Procedure, shortened: (§2)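 Cytostatic assay: compounds made up as DMSO stocks and diluted in culture medium. CC50 is the concentration that inhibits MT-4 or CEM cell proliferation by 50%.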
row,Compound,CC50
1,Cc1cn(C2OC(CO[Si](C)(C)C(C)(C)C)C3(OS(=O)(=O)C=C3N)C2O[Si](C)(C)C(C)(C)C)c(=O)n(CCCNC(=O)[C@@H](NC(=O)[C@@H]2CCCN2C(=O)[C@@H](N)C(C)C)C(C)C)c1=O (some centres not stated),11 µM
2,Cc1cn(C2OC(CO[Si](C)(C)C(C)(C)C)C3(OS(=O)(=O)C=C3N)C2O[Si](C)(C)C(C)(C)C)c(=O)n(CCCNC(=O)CNC(=O)[C@@H](N)C(C)C)c1=O (some centres not stated),10 µM
3,Cc1cn(C2OC(CO[Si](C)(C)C(C)(C)C)C3(OS(=O)(=O)C=C3N)C2O[Si](C)(C)C(C)(C)C)c(=O)n(CCCNC(=O)[C@H](Cc2ccccc2)NC(=O)[C@@H](N)C(C)C)c1=O (some centres not stated),10 µM

# Tested on: CCRF-CEM
# Experiment: Antiviral activity against HIV1 assessed as inhibition of HIV1-induced cytopathicity in CEM cells
# Format: functional, cell-based
# Conditions: Homo sapiens
# Procedure, shortened: as §1
row,Compound,EC50
1,Cc1cn(C2OC(CO[Si](C)(C)C(C)(C)C)C3(OS(=O)(=O)C=C3N)C2O[Si](C)(C)C(C)(C)C)c(=O)n(CCCNC(=O)[C@@H](NC(=O)[C@@H]2CCCN2C(=O)[C@@H](N)C(C)C)C(C)C)c1=O (some centres not stated),0.07 µM
2,Cc1cn(C2OC(CO[Si](C)(C)C(C)(C)C)C3(OS(=O)(=O)C=C3N)C2O[Si](C)(C)C(C)(C)C)c(=O)n(CCCNC(=O)CNC(=O)[C@@H](N)C(C)C)c1=O (some centres not stated),0.05 µM
3,Cc1cn(C2OC(CO[Si](C)(C)C(C)(C)C)C3(OS(=O)(=O)C=C3N)C2O[Si](C)(C)C(C)(C)C)c(=O)n(CCCNC(=O)[C@H](Cc2ccccc2)NC(=O)[C@@H](N)C(C)C)c1=O (some centres not stated),0.09 µM

# Target: Human immunodeficiency virus type 1 reverse transcriptase (Human immunodeficiency virus 1, UniProt Q72547)
# Experiment: Inhibition of recombinant HIV1 reverse transcriptase
# Conditions: not given
row,Compound,IC50
1,Cc1cn(C2OC(CO[Si](C)(C)C(C)(C)C)C3(OS(=O)(=O)C=C3N)C2O[Si](C)(C)C(C)(C)C)c(=O)n(CCCNC(=O)[C@@H](NC(=O)[C@@H]2CCCN2C(=O)[C@@H](N)C(C)C)C(C)C)c1=O (some centres not stated),4.4 µM
2,Cc1cn(C2OC(CO[Si](C)(C)C(C)(C)C)C3(OS(=O)(=O)C=C3N)C2O[Si](C)(C)C(C)(C)C)c(=O)n(CCCNC(=O)CNC(=O)[C@@H](N)C(C)C)c1=O (some centres not stated),3.8 µM
3,Cc1cn(C2OC(CO[Si](C)(C)C(C)(C)C)C3(OS(=O)(=O)C=C3N)C2O[Si](C)(C)C(C)(C)C)c(=O)n(CCCNC(=O)[C@H](Cc2ccccc2)NC(=O)[C@@H](N)C(C)C)c1=O (some centres not stated),6.8 µM

# Tested on: MT4
# Experiment: Antiproliferative activity against human MT4 cell line
# Format: functional
# Conditions: not given
# Procedure, shortened: as §2
row,Compound,CC50
1,Cc1cn(C2OC(CO[Si](C)(C)C(C)(C)C)C3(OS(=O)(=O)C=C3N)C2O[Si](C)(C)C(C)(C)C)c(=O)n(CCCNC(=O)[C@@H](NC(=O)[C@@H]2CCCN2C(=O)[C@@H](N)C(C)C)C(C)C)c1=O (some centres not stated),11 µM
2,Cc1cn(C2OC(CO[Si](C)(C)C(C)(C)C)C3(OS(=O)(=O)C=C3N)C2O[Si](C)(C)C(C)(C)C)c(=O)n(CCCNC(=O)CNC(=O)[C@@H](N)C(C)C)c1=O (some centres not stated),9.9 µM
3,Cc1cn(C2OC(CO[Si](C)(C)C(C)(C)C)C3(OS(=O)(=O)C=C3N)C2O[Si](C)(C)C(C)(C)C)c(=O)n(CCCNC(=O)[C@H](Cc2ccccc2)NC(=O)[C@@H](N)C(C)C)c1=O (some centres not stated),14 µM

# Tested on: CCRF-CEM
# Experiment: Antiviral activity against HIV2 assessed as inhibition of HIV2-induced cytopathicity in CEM cells
# Format: functional, cell-based
# Conditions: not given
# Procedure, shortened: as §1
row,Compound,Activity
1,Cc1cn(C2OC(CO[Si](C)(C)C(C)(C)C)C3(OS(=O)(=O)C=C3N)C2O[Si](C)(C)C(C)(C)C)c(=O)n(CCCNC(=O)[C@@H](NC(=O)[C@@H]2CCCN2C(=O)[C@@H](N)C(C)C)C(C)C)c1=O (some centres not stated),inactive
2,Cc1cn(C2OC(CO[Si](C)(C)C(C)(C)C)C3(OS(=O)(=O)C=C3N)C2O[Si](C)(C)C(C)(C)C)c(=O)n(CCCNC(=O)CNC(=O)[C@@H](N)C(C)C)c1=O (some centres not stated),inactive
3,Cc1cn(C2OC(CO[Si](C)(C)C(C)(C)C)C3(OS(=O)(=O)C=C3N)C2O[Si](C)(C)C(C)(C)C)c(=O)n(CCCNC(=O)[C@H](Cc2ccccc2)NC(=O)[C@@H](N)C(C)C)c1=O (some centres not stated),inactive
